According to ChEMBL document CHEMBL1138880, “Synthesis of DNA-directed pyrrolidinyl and piperidinyl confined alkylating chloroalkylaminoanthraquinones: potential for development of tumor-selective N-oxides” (J Med Chem, 2006):
The source made the active and inactive calls. The rule behind the calls is not given here.

Assays:
A2780 [1] = experiment: Inhibition of A2780 cell growth; assay type: functional, cell-based; conditions: Homo sapiens
A2780 [2] = experiment: Inhibition of Doxorubicin-resistant A2780 cell growth; assay type: functional, cell-based; conditions: Homo sapiens
A2780 [3] = experiment: Resistance factor, IC50 for A2780 AD cells/ IC50 for A2780 cells; assay type: functional, Homo sapiens
A2780 [4] = experiment: Resistance factor, IC50 for A2780/cp70 cells/ IC50 for A2780 cells; assay type: functional, Homo sapiens
A2780 [5] = experiment: Inhibition of cisplatin-resistant A2780 cell growth; assay type: functional, cell-based; conditions: Homo sapiens
Nucleic Acid [6] = experiment: Ability to interstand cross-link DNA by agarose gel cross-link assay; assay type: nucleic-acid assay
Method in brief: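 Linearised, 5′-end 32P-labelled pBR322 DNA (~100 ng) incubated with drug (0.01-10 µM final) in TEOA buffer at 37 °C for 1 h, then stopped. DNA was precipitated, heat-denatured in strand separation buffer (95 °C, 2 min), run on 0.8% agarose at 40 V overnight and autoradiographed. Cross-linked DNA was quantified by densitometry as the mean of three replicates.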

[7] = tested on: Panel NCI-60 (60 carcinoma cell lines); experiment: Cytotoxicity against NCI60 cell line; assay type: functional; conditions: Homo sapiens
Nucleic Acid [8] = experiment: Ability to interstand cross-link DNA upto 100 uM by agarose gel cross-link assay; assay type: nucleic-acid assay
Method in brief: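 Agarose gel interstrand cross-link assay on linearised, 5′-end 32P-labelled pBR322 in TEOA buffer at 37 °C. Drug was tested across concentrations up to 100 µM and times up to 24 h. DNA was strand-separated at 95 °C, then run on 0.8% agarose and autoradiographed.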

Nucleic Acid [9] = experiment: Alkylation of DNA at 10 uM after 24 hrs by Taq polymerase stop assay; assay type: nucleic-acid assay
Method in brief: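 Linearised pBR322 was treated with drug for 24 h; the screening range was 1 nM-10 µM. Treated DNA was extended with labelled SRM primer and Taq polymerase over 30 cycles (95 °C 1 min, 58 °C 1 min, 74 °C). Products were run on a denaturing gel in TBE at 55 °C with mechlorethamine and untreated DNA, then autoradiographed to map guanine alkylation sites.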

Nucleic Acid [10] = experiment: Induction of DNA unwinding by agarose gel based supercoiled plasmid pBR322 DNA mobility assay; assay type: nucleic-acid assay
Method in brief: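 Circular supercoiled pBR322 (250 ng) with compound in reaction buffer (Tris-HCl pH 7.9, NaCl, KCl, MgCl2, EDTA, BSA, ATP), 30 °C for 15 min; stopped, run on 0.8% agarose in 1× TAE at 100 V for 3 h, EtBr-stained 30 min, visualized under UV.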

SMILES | IC50 (A2780 [1]) | IC50 (A2780 [2]) | IC50 (A2780 [5]) | Activity (Nucleic Acid [10]) | Ratio IC50 (A2780 [3]) | Ratio IC50 (A2780 [4]) | Activity (Nucleic Acid [6]) | GI50 [7] | Activity (Nucleic Acid [8]) | Activity (Nucleic Acid [9])
O=C1c2c(O)ccc(O)c2C(=O)c2c(NCCN3CCCCC3CCl)ccc(NCCN3CCCCC3CCl)c21 (stereo not drawn) | 0.178 µM | > 1 µM | > 1 µM |  |  |  | Time-dependent effect |  |  | 
CN(C)CCNc1ccc(NCCN2C(CCl)CCCC2CCl)c2c1C(=O)c1c(O)ccc(O)c1C2=O (stereo not drawn) | 0.024 µM | 0.106 µM | 0.357 µM |  | 4.4 | 14.9 |  |  |  | 
O=C1c2ccccc2C(=O)c2c(NCCN3CCCC3CO)cccc21 (stereo not drawn) | > 1 µM | > 1 µM | > 1 µM |  |  |  |  |  |  | 
O=C1c2c(O)ccc(O)c2C(=O)c2c(NCCN3CCCCC3CO)ccc(NCCN3CCCCC3CO)c21 (stereo not drawn) | 0.74 µM | > 1 µM | > 0.59 µM |  |  | 0.9 |  |  |  | 
O=C1c2c(O)ccc(O)c2C(=O)c2c(NCCN3CCCCC3)ccc(NCCN3CCCCC3)c21 | > 1 µM | > 1 µM | > 1 µM |  |  |  |  |  |  | 
O=C1c2ccccc2C(=O)c2c(NCCN3CCCC3CCl)cccc21 (stereo not drawn) | > 1 µM | > 1 µM | > 1 µM |  |  |  |  |  |  | 
O=C1c2c(O)ccc(O)c2C(=O)c2c(NCCN3CCCC(CCl)C3)ccc(NCCN3CCCC(CCl)C3)c21 (stereo not drawn) | > 1 µM | > 1 µM | > 1 µM |  |  |  |  |  | inactive | inactive
O=C1c2c(O)ccc(O)c2C(=O)c2c(NCC[N+]3([O-])CCCCC3CCl)ccc(NCC[N+]3([O-])CCCCC3CCl)c21 (stereo not drawn) | > 1 µM | > 1 µM | > 1 µM | inactive |  |  |  |  |  | 
COc1cccc2c1C(=O)c1c(O)c3c(c(O)c1C2=O)C[C@@](O)(C(=O)CO)C[C@@H]3O[C@H]1C[C@H](N)[C@H](O)[C@H](C)O1 [DOXORUBICIN] | 0.0075 µM | 0.061 µM | 0.003 µM |  | 8.1 | 0.4 |  |  |  | 
O=C1c2c(O)ccc(O)c2C(=O)c2c(NCCN3CCCC(CO)C3)ccc(NCCN3CCCC(CO)C3)c21 (stereo not drawn) | 0.07 µM | > 1 µM | 0.07 µM |  |  | 1 |  |  |  | 

Continued, in another order:

IC50 (A2780 [1]) | IC50 (A2780 [2]) | IC50 (A2780 [5]) | Activity (Nucleic Acid [10]) | SMILES | Ratio IC50 (A2780 [3]) | Ratio IC50 (A2780 [4]) | Activity (Nucleic Acid [6]) | GI50 [7] | Activity (Nucleic Acid [8]) | Activity (Nucleic Acid [9])
0.068 µM | 0.342 µM | 0.096 µM |  | CN(C)CCNc1ccc(NCCN2CCC(Cl)C2)c2c1C(=O)c1c(O)ccc(O)c1C2=O (stereo not drawn) | 5 | 1.4 |  |  |  | 
0.029 µM | 0.292 µM | 0.079 µM |  | CN(C)CCNc1ccc(NCCN2CCCC2CCl)c2c1C(=O)c1c(O)ccc(O)c1C2=O (stereo not drawn) | 10.1 | 2.7 |  | 0.096 µM |  | 
0.009 µM | 0.075 µM | 0.063 µM |  | CN(C)CCNc1ccc(NCCN2CCCC(Cl)C2)c2c1C(=O)c1c(O)ccc(O)c1C2=O (stereo not drawn) | 8.3 | 7 |  | 0.182 µM |  | 
0.04 µM | 0.091 µM | 0.069 µM |  | CN(C)CCNc1ccc(NCCN2CCCCC2CCl)c2c1C(=O)c1c(O)ccc(O)c1C2=O (stereo not drawn) | 2.3 | 1.7 |  |  |  | 
0.576 µM | 0.426 µM | 0.535 µM |  | CN(C)CCNc1ccc(NCCN2CCC(Cl)CC2)c2c1C(=O)c1c(O)ccc(O)c1C2=O | 0.7 | 0.9 |  |  |  | inactive
